ChEMBL document CHEMBL1926614, “Substituted thiazoles V. synthesis and antitumor activity of novel thiazolo[2,3-b]quinazoline and pyrido[4,3-d]thiazolo[3,2-a]pyrimidine analogues” (2012)
Calls of active or inactive are those of the source. The calls are words filed in the database; no cut-off is given here.

Experiments:
Format in all cases: functional
[1] = Cytotoxicity against human CNS cancer cells after 48 hrs by coulter counting; conditions: Cancer cell lines
In short: (§1)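 NCI 60-cell-line panel covering nine tumour subpanels, tested over a 5-log dose range. Compounds were dissolved in DMSO and diluted in phosphate-buffered saline to a final DMSO below 1%. Wells held 6 × 10⁴ cells/ml and were run in duplicate. Controls contained PBS and DMSO at matching dilutions. Incubation was at 37 °C in humidified 5% CO₂. GI₅₀, TGI and LC₅₀ were reported.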

[2] = Cytotoxicity against human renal cancer cells after 48 hrs by coulter counting; conditions: Cancer cell lines; in short: as §1
[3] = Cytotoxicity against human prostate cancer cells after 48 hrs by coulter counting; conditions: Cancer cell lines; in short: as §1
[4] = Cytotoxicity against human breast cancer cells after 48 hrs by coulter counting; conditions: Cancer cell lines; for CC50: read-out: LC50 (the source's name); in short: as §1
NSCLC = test: Cytotoxicity against human NSCLC cells after 48 hrs by coulter counting; conditions: for CC50: read-out: LC50 (the source's name); in short: as §1
HCT-15 = test: Growth inhibition of human HCT15 cells at 10 uM after 48 hrs by coulter counting
In short: (§2)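 Single-dose primary screen across the full NCI 60-cell-line panel. Stocks were made in DMSO and diluted in PBS to a final DMSO below 1%. Cultures at 6 × 10⁴ cells/ml were run in duplicate wells alongside PBS/DMSO vehicle controls at 37 °C in humidified 5% CO₂. Data were expressed as percent growth of treated cells.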

UACC-257 = test: Growth inhibition of human UACC257 cells at 10 uM after 48 hrs by coulter counting
In short: (§3)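 Single-dose screen in the NCI 60 human tumor cell line panel (nine subpanels). Compounds dissolved in DMSO and diluted in phosphate buffered saline, keeping final DMSO below 1%. Added in duplicate wells to cells at 6 × 10⁴ cells/ml. Controls held PBS and DMSO at matching dilutions. Incubated at 37 °C, humidified, 5% CO₂. Reported as percent growth of treated cells.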

UACC-62 = test: Growth inhibition of human UACC62 cells at 10 uM after 48 hrs by coulter counting; in short: as §3
HL-60(TB) = test: Growth inhibition of human HL-60(TB) cells at 10 uM after 48 hrs by coulter counting; conditions: HL-60, 48 h, read-out: GI
In short: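 Test compound was dissolved in DMSO and diluted in phosphate-buffered saline to a final DMSO level below 1%. Dilutions were plated in duplicate with cell culture at 6 × 10⁴ cells/ml. Vehicle controls held PBS and DMSO at matching dilutions. Incubation was at 37 °C, humidified, under 5% CO₂. Data were reported as percent growth of treated cells.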

K562 = test: Growth inhibition of human K562 cells at 10 uM after 48 hrs by coulter counting; in short: as §2
A549 = test: Growth inhibition of human A549 cells at 10 uM after 48 hrs by coulter counting; conditions: A549, 48 h, read-out: GI; in short: as §2
EKVX = test: Growth inhibition of human EKVX cells at 10 uM after 48 hrs by coulter counting; conditions: read-out: GI; in short: as §2
HOP-62 = test: Growth inhibition of human HOP62 cells at 10 uM after 48 hrs by coulter counting; in short: as §2
NCI-H226 = test: Growth inhibition of human NCI-H226 cells at 10 uM after 48 hrs by coulter counting; conditions: NCI-H226, 48 h, read-out: GI; in short: as §2
NCI-H23 = test: Growth inhibition of human NCI-H23 cells at 10 uM after 48 hrs by coulter counting; conditions: NCI-H23, 48 h, read-out: GI; in short: as §2
[5] = Growth inhibition of human NCI-322M cells at 10 uM after 48 hrs by coulter counting; conditions: read-out: GI; in short: as §2
NCI-H460 = test: Growth inhibition of human NCI-H460 cells at 10 uM after 48 hrs by coulter counting; in short: as §2
NCI-H522 = test: Growth inhibition of human NCI-H522 cells at 10 uM after 48 hrs by coulter counting; conditions: NCI-H522, 48 h, read-out: GI; in short: as §2
HCT-116 = test: Growth inhibition of human HCT116 cells at 10 uM after 48 hrs by coulter counting; in short: as §2
HT-29 = test: Growth inhibition of human HT-29 cells at 10 uM after 48 hrs by coulter counting; in short: as §2
SNB-75 = test: Growth inhibition of human SNB75 cells at 10 uM after 48 hrs by coulter counting; conditions: SNB-75, 48 h, read-out: GI; in short: as §2
M14 = test: Growth inhibition of human M14 cells at 10 uM after 48 hrs by coulter counting; in short: as §2
MDA-MB-435 = test: Growth inhibition of human MDA-MB-435 cells at 10 uM after 48 hrs by coulter counting; in short: as §2
SK-MEL-2 = test: Growth inhibition of human SK-MEL-2 cells at 10 uM after 48 hrs by coulter counting; conditions: SK-MEL-2, 48 h, read-out: GI; in short: as §2
SK-MEL-5 = test: Growth inhibition of human SK-MEL-5 cells at 10 uM after 48 hrs by coulter counting; conditions: SK-MEL-5, 48 h, read-out: GI; in short: as §2
A498 = test: Growth inhibition of human A498 cells at 10 uM after 48 hrs by coulter counting; conditions: A498, 48 h, read-out: GI; in short: as §2
UO-31 = test: Growth inhibition of human UO31 cells at 10 uM after 48 hrs by coulter counting; in short: as §3
DU-145 = test: Growth inhibition of human DU145 cells at 10 uM after 48 hrs by coulter counting; in short: as §2
MCF7 = test: Growth inhibition of human MCF7 cells at 10 uM after 48 hrs by coulter counting; conditions: MCF7, 48 h, read-out: GI; in short: as §2
T47D = test: Growth inhibition of human T47D cells at 10 uM after 48 hrs by coulter counting; conditions: read-out: GI; in short: as §3
OVCAR-3 = test: Growth inhibition of human OVCAR3 cells at 10 uM after 48 hrs by coulter counting; in short: as §2
OVCAR-8 = test: Growth inhibition of human OVCAR8 cells at 10 uM after 48 hrs by coulter counting; in short: as §2
SN12C = test: Growth inhibition of human SN12C cells at 10 uM after 48 hrs by coulter counting; conditions: read-out: GI; in short: as §2
TK-10 = test: Growth inhibition of human TK10 cells at 10 uM after 48 hrs by coulter counting; conditions: TK-10, 48 h, read-out: GI; in short: as §3
[6] = Cytotoxicity against human leukemia cells after 48 hrs by coulter counting; conditions: Leukemia cell; for CC50: read-out: LC50 (the source's name); in short: as §1
[7] = Cytotoxicity against human colon cancer cells after 48 hrs by coulter counting; conditions: Cancer cell lines; in short: as §1

Compound: CCN1CC2=C(N=C3SC=C(C)N3C2c2ccc(OC)c(OC)c2)/C(=C/c2ccc(OC)c(OC)c2)C1 (stereo not given)
- GI50 [1]: 5.7 µM
- LC50 [1]: > 100 µM
- TGI [1]: 40.1 µM
- GI50 [2]: 2.5 µM
- LC50 (concentration giving 50% net cell kill) [2]: 47.1 µM
- TGI [2]: 8.9 µM
- GI50 [3]: 2.8 µM
- LC50 (concentration killing 50% of cells) [3]: 79.2 µM
- TGI [3]: 53.4 µM
- GI50 [4]: 5.7 µM
- TGI [4]: 49.5 µM
- CC50 [4]: 68.2 µM
- GI50 (NSCLC): 3 µM
- TGI (NSCLC): 44.2 µM
- CC50 (NSCLC): 86.5 µM
- growth inhibition (GI) (HCT-15): Active
- growth inhibition (GI) (UACC-257): Active
- growth inhibition (GI) (UACC-62): Active
- inhibition of growth at 10 µM (HL-60(TB)): 72.1%
- inhibition of growth at 10 µM (K562; K562, 48 h, read-out: GI): 96.4%
- inhibition of growth at 10 µM (A549): 93.2%
- inhibition of growth at 10 µM (EKVX): 37.5%
- growth inhibition (GI) (HOP-62): Active
- inhibition of growth at 10 µM (NCI-H226): 98.2%
- inhibition of growth at 10 µM (NCI-H23): 67.6%
- inhibition of growth at 10 µM [5]: 63.6%
- growth inhibition (GI) (NCI-H460): Active
- inhibition of growth at 10 µM (NCI-H522): 61.7%
- growth inhibition (GI) (HCT-116): Active
- growth inhibition (GI) (HT-29): Active
- inhibition of growth at 10 µM (SNB-75): 68.1%
- growth inhibition (GI) (M14): Active
- growth inhibition (GI) (MDA-MB-435): Active
- inhibition of growth at 10 µM (SK-MEL-2): 27.4%
- inhibition of growth at 10 µM (SK-MEL-5): 87.2%
- inhibition of growth at 10 µM (A498): 53.8%
- growth inhibition (GI) (UO-31): Active
- growth inhibition (GI) (DU-145): Active
- inhibition of growth at 10 µM (MCF7): 84.5%
- inhibition of growth at 10 µM (T47D): 26.2%
- growth inhibition (GI) (OVCAR-3): Active
- inhibition of growth at 10 µM (OVCAR-8; OVCAR-8, 48 h, read-out: GI): 96.5%
- inhibition of growth at 10 µM (SN12C): 93.7%
- inhibition of growth at 10 µM (TK-10): 98.8%
- GI50 [6]: 4 µM
- TGI [6]: 81.9 µM
- CC50 [6]: > 100 µM
- GI50 [7]: 2.1 µM
- LC50 (concentration giving 50% net cell kill) [7]: 35.3 µM
- TGI [7]: 5.6 µM

Compound: CCN1CC2=C(N=C3SC=CN3C2c2ccc(OC)cc2)/C(=C/c2ccc(OC)cc2)C1 (stereo not given)
- GI50 [1]: 4.7 µM
- LC50 [1]: 68.2 µM
- TGI [1]: 9.4 µM
- GI50 [2]: 2.3 µM
- LC50 (concentration giving 50% net cell kill) [2]: 24.9 µM
- TGI [2]: 6 µM
- GI50 [3]: 2.8 µM
- LC50 (concentration killing 50% of cells) [3]: 68.1 µM
- TGI [3]: 43.9 µM
- GI50 [4]: 2.5 µM
- TGI [4]: 8 µM
- CC50 [4]: 73.4 µM
- GI50 (NSCLC): 2.5 µM
- TGI (NSCLC): 18.3 µM
- CC50 (NSCLC): 64.9 µM
- growth inhibition (GI) (HCT-15): Active
- inhibition of growth at 10 µM (UACC-257; UACC-257, 48 h, read-out: GI): 44.8%
- inhibition of growth at 10 µM (UACC-62; UACC-62, 48 h, read-out: GI): 49.3%
- inhibition of growth at 10 µM (HL-60(TB)): 84%
- growth inhibition (GI) (K562): Active
- inhibition of growth at 10 µM (A549): 66.3%
- inhibition of growth at 10 µM (EKVX): 51.9%
- growth inhibition (GI) (HOP-62): Active
- inhibition of growth at 10 µM (NCI-H226): 88%
- inhibition of growth at 10 µM (NCI-H23): 54.8%
- inhibition of growth at 10 µM [5]: 29%
- growth inhibition (GI) (NCI-H460): Active
- inhibition of growth at 10 µM (NCI-H522): 52.3%
- growth inhibition (GI) (HCT-116): Active
- growth inhibition (GI) (HT-29): Active
- inhibition of growth at 10 µM (SNB-75): 22.3%
- inhibition of growth at 10 µM (M14; M14, 48 h, read-out: GI): 97.5%
- growth inhibition (GI) (MDA-MB-435): Active
- inhibition of growth at 10 µM (SK-MEL-2): > 10%
- inhibition of growth at 10 µM (SK-MEL-5): 74.4%
- inhibition of growth at 10 µM (A498): 11.1%
- growth inhibition (GI) (UO-31): Active
- growth inhibition (GI) (DU-145): Active
- inhibition of growth at 10 µM (MCF7): 74.3%
- inhibition of growth at 10 µM (T47D): 24.4%
- growth inhibition (GI) (OVCAR-3): Active
- growth inhibition (GI) (OVCAR-8): Active
- inhibition of growth at 10 µM (SN12C): 96.9%
- inhibition of growth at 10 µM (TK-10): 70%
- GI50 [6]: 2.7 µM
- TGI [6]: 81.6 µM
- CC50 [6]: > 100 µM
- GI50 [7]: 1.7 µM
- LC50 (concentration giving 50% net cell kill) [7]: 6.7 µM
- TGI [7]: 3.4 µM
